ChEMBL document CHEMBL3421570, “Combinatorial Libraries As a Tool for the Discovery of Novel, Broad-Spectrum Antibacterial Agents Targeting the ESKAPE Pathogens” (J Med Chem, 2015)
The source made the active and inactive calls. The rule behind the calls is not given here.

Legend:
[1] = tested on: Staphylococcus aureus; assay: Bactericidal activity against methicillin-resistant Staphylococcus aureus assessed as cell survival recovery at 0.001% measured after drug wash out after 120 mins by time kill assay; type: functional
In short: (§1)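 MRSA from stationary phase was regrown 3 h in TSB and seeded at OD600 0.5. […] After 120 min, cells were centrifuged and washed, serially diluted and plated for CFU. Percent recovery is relative to no-drug controls.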

[2] = tested on: Staphylococcus aureus; assay: Effect on bacterial density of methicillin-resistant Staphylococcus aureus at 200 uM measured over 2 hrs period by time kill assay; type: functional, organism-based
[3] = tested on: Staphylococcus aureus; assay: Bactericidal activity against methicillin-resistant Staphylococcus aureus assessed as cell survival recovery at 200 uM measured after drug wash out after 120 mins by time kill assay; type: functional; conditions: 2 h; in short: as §1

In the case of `CC(C)(C)CC(C)(C)c1ccc(OCCOCC[N+](C)(C)Cc2ccccc2)cc1.[Cl-]` [BENZETHONIUM CHLORIDE], the Survival [1] is reported as 0%.

In the case of `C[C@H]1c2cccc(O)c2C(=O)C2=C(O)[C@]3(O)C(=O)C(C(N)=O)=C(O)[C@@H](N(C)C)[C@@H]3[C@@H](O)[C@@H]21` [DOXYCYCLINE], the Activity [2] is reported as “inactive” and the survival at 200 µM [3] is reported as 92%.
